Data set [1] concerns SH-SY5Y. In words: Cytotoxicity against human SH-SY5Y cells assessed as reduction in cell viability at 1 to 50 uM incubated for 24 hrs by MTT assay. The data set is classed as cell-based. Summed up: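 Differentiated human SH-SY5Y neuroblastoma cells were exposed in culture medium to 1, 10 and 50 μM for 24 h. Viability was read as metabolic activity by MTT reduction. Untreated cells served as control, and results are mean % of untreated controls ± SEM (n = 4).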
Background: Formazan colour is commonly taken as a measure of viable cells.

Data set [2] has as its target Cholinesterase (Equus caballus) (UniProt P81908). Nature of the data set: Inhibition of equine serum BChE using butyrylthiocholine iodide as substrate at 50 uM incubated for 5 mins followed by substrate addition measured for 5 mins by Ellman's method. Summed up: (§1)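 Ellman's colorimetric method. AChE came from Electrophorus electricus and BChE from equine serum. Compounds were tested up to 50 μM, the highest concentration.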
(In general: Ellman's reagent forms a yellow product with free thiols.)

In data set [3] the target is Acetylcholinesterase (Electrophorus electricus) (UniProt O42275). Nature of the data set: Inhibition of electric eel AChE using acetylthiocholine iodide as substrate at 50 uM incubated for 5 mins followed by substrate addition measured for 5 mins by Ellman's method. An outline of the steps: as §1
In a further data set the test system is HepG2. In words: Cytotoxicity against human HepG2 cells assessed as reduction in cell viability at 1 to 50 uM incubated for 24 hrs by resazurin dye based fluorescence assay. The conditions noted are these: hepg2, 24 h. Summed up: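 HepG2 hepatocellular carcinoma cells were exposed in culture medium to 1, 10 and 50 μM. Viability was measured as metabolic activity by resazurin reduction. Results are mean % of untreated control cells ± SEM (n = 4).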

For a further data set, the target named is Acetylcholinesterase (Electrophorus electricus, UniProt O42275). In words: Inhibition of electric eel AChE assessed as inhibition constant using acetylthiocholine iodide as substrate pretreated for 5 mins followed by substrate addition measured for 5 mins by Dixon plot analysis.
In data set [4] the test system is SH-SY5Y. Nature of the data set: Neuroprotective activity against DOX-induced oxidative stress in human SH-SY5Y cells assessed as metabolic stability at 10 to 100 uM incubated for 24 hrs by resazurin dye based fluorescence assay relative to control. The class given is functional. An outline of the steps:
(§2)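 Differentiated SH-SY5Y cells were given test compounds at 10, 50 and 100 μM. Two protocols were used: 24 h compound pre-incubation then stressor, or stressor first then 24 h compound. Stressors were H2O2 1 mM, t-BHP 200 μM, ROT/AA 1 μM or DOX 1 μM, each for 4 h. Resazurin reduction was read as % of untreated control, four independent experiments, one-way ANOVA.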

The target in data set [5] is Acetylcholinesterase (Electrophorus electricus) (UniProt O42275). In words: Noncompetitive inhibition of electric eel AChE assessed as effect on Km of substrate at 5 to 20 uM using acetylthiocholine iodide as substrate incubated for 5 mins followed by substrate addition measured for 5 mins by double reciprocal Lineweaver-Burk plot analysis.
In data set [6] the test system is SH-SY5Y. In words: Neuroprotective activity against t-BHP-induced oxidative stress in human SH-SY5Y cells assessed as metabolic stability at 10 to 100 uM incubated for 24 hrs by resazurin dye based fluorescence assay relative to control. The class given is functional. Summed up:
as §2
(Alamar Blue is a resazurin reagent that responds to reducing activity.)

In data set [7] the target is Acetylcholinesterase (Electrophorus electricus) (UniProt O42275). Nature of the data set: Noncompetitive inhibition of electric eel AChE assessed as decrease in Vmax for substrate at 5 to 20 uM using acetylthiocholine iodide as substrate incubated for 5 mins followed by substrate addition measured for 5 mins by double reciprocal Lineweaver-Burk plot analysis.
The subject of data set [8] is SH-SY5Y. Nature of the data set: Neuroprotective activity against H2O2-induced oxidative stress in human SH-SY5Y cells assessed as metabolic stability at 10 to 100 uM incubated for 24 hrs by resazurin dye based fluorescence assay relative to control. The class given is functional. An outline of the steps: as §2
Data set [9] has as its system SH-SY5Y. In words: Neuroprotective activity against ROT/AA-induced oxidative stress in human SH-SY5Y cells assessed as metabolic stability at 10 to 100 uM incubated for 24 hrs by resazurin dye based fluorescence assay relative to control. The data set is classed as functional. Summed up:
as §2

For data set [10], the system named is SH-SY5Y. In words: Neuroprotective activity against t-BHP-induced oxidative stress in human SH-SY5Y cells assessed as metabolic stability incubated for 24 hrs by resazurin dye based fluorescence assay relative to control. The class given is functional, cell-based. An outline of the steps: as §2
In data set [11] the target is Acetylcholinesterase (Electrophorus electricus) (UniProt O42275). In words: Mixed inhibition of electric eel AChE assessed as decrease in Km of substrate at 7.5 to 30 uM using acetylthiocholine iodide as substrate incubated for 5 mins followed by substrate addition measured for 5 mins by double reciprocal Lineweaver-Burk plot analysis.
For data set [12] the target is unchanged. Nature of the data set: Mixed inhibition of electric eel AChE assessed as decrease in Vmax of substrate at 7.5 to 30 uM using acetylthiocholine iodide as substrate incubated for 5 mins followed by substrate addition measured for 5 mins by double reciprocal Lineweaver-Burk plot analysis.

From ChEMBL document CHEMBL4393684, “Benzoic acid-derived nitrones: A new class of potential acetylcholinesterase inhibitors and neuroprotective agents” (Eur J Med Chem, 2019) come the findings set out here.

Structures are written as SMILES. Calls of active or inactive are those of the source. No cut-off for these calls is given here.

For orientation: Ki means the dissociation constant of the complex between target and ligand, obtained from inhibition or displacement.

Chain of Acetylcholinesterase (Electrophorus electricus) (O42275 24-633 limits assumed): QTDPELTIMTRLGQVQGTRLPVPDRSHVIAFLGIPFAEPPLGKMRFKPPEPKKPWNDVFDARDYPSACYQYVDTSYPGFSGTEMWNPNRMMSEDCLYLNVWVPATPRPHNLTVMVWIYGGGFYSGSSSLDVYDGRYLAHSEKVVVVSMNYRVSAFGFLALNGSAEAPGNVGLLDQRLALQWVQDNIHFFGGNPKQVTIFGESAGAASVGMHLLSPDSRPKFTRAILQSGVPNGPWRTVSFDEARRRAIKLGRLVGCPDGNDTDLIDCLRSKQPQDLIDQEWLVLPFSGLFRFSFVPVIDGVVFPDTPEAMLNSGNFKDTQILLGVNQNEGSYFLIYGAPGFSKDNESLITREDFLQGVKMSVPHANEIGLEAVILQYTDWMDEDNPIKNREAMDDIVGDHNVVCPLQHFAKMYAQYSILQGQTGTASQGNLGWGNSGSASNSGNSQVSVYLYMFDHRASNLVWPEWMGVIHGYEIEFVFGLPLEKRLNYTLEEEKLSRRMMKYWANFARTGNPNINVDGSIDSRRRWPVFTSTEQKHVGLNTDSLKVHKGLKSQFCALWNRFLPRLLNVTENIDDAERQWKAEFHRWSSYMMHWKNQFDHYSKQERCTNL
Chain of Cholinesterase (Equus caballus) (P81908 whole entry): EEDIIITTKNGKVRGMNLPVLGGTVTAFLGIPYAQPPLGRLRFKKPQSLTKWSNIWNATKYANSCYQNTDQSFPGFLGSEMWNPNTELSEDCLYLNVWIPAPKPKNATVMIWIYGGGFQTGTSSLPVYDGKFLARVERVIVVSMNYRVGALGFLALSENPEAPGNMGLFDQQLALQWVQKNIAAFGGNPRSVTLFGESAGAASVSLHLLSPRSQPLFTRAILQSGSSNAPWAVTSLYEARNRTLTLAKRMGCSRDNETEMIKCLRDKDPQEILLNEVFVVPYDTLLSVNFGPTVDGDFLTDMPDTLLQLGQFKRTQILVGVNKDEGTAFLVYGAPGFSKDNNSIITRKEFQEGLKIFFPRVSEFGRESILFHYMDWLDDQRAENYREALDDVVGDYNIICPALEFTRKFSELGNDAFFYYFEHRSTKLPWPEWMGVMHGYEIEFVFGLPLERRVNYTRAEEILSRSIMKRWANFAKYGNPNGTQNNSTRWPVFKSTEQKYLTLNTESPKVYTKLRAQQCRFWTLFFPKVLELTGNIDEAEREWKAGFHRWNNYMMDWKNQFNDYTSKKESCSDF
Chain of Acetylcholinesterase (O42275 whole entry): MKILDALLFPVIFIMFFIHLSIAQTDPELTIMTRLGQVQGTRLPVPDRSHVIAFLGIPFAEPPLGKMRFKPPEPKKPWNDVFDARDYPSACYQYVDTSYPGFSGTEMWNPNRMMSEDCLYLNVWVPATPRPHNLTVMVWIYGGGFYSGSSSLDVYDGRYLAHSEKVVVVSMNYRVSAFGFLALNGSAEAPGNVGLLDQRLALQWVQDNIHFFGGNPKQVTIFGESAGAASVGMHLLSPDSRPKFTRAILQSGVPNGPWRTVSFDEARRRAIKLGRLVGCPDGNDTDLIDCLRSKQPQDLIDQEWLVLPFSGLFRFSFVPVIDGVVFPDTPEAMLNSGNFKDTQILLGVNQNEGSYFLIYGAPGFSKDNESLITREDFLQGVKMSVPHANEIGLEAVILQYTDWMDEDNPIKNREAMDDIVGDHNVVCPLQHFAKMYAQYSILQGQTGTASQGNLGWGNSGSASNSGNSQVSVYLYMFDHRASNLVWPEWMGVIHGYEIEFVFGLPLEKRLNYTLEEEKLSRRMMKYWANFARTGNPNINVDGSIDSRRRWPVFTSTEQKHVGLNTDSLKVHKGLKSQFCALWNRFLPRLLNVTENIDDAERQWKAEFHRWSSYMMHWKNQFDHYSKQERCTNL

`O=C(NCCCCC/C=[N+](\[O-])C1CCCCC1)c1ccccc1`: the Activity result in the data set on SH-SY5Y [1] and with HepG2 was “Non-Toxic” throughout. Moreover, the inhibition entry in data set [2] and in data set [3] was “inactive” each time.
Consider `O=C(NCCCCC/C=[N+](\[O-])Cc1ccccc1)c1ccccc1`, for which the Activity entry with SH-SY5Y [1] and in the data set on HepG2 was “Non-Toxic” each time. The inhibition result in data set [2] and in data set [3] was “inactive” in each case.
`CC(C)(C)/[N+]([O-])=C/CCCCCNC(=O)c1ccccc1`: the Activity result in the data set on SH-SY5Y [1] and with HepG2 was “Non-Toxic” each time. Further, the inhibition result in data set [2] and in data set [3] was “inactive” each time.
Regarding `COc1ccc(C(=O)NCCCCCCC/C=[N+](\[O-])C(C)(C)C)cc1OC`, the Activity entry with SH-SY5Y [1] and in the data set on HepG2 was “Non-Toxic” each time. Also, the inhibition entry in data set [2] was “inactive”.
Turning to `COc1cc(C(=O)NCCCCCCCCC/C=[N+](\[O-])C(C)(C)C)cc(OC)c1OC`, the Activity result with SH-SY5Y [1] and with HepG2 was “Non-Toxic” each time. For the same molecule, in data set [2], the inhibition result was “inactive”.
On to `COc1cccc(C(=O)NCCCCC/C=[N+](\[O-])C(C)(C)C)c1`, for which the Activity entry in the data set on SH-SY5Y [1] and in the data set on HepG2 was “Non-Toxic” throughout. The inhibition entry in data set [2] is “inactive”.
In the case of `COc1ccc(C(=O)NCCCCC/C=[N+](\[O-])C(C)(C)C)cc1OC`, the Activity is 107 to 122% in the data set with SH-SY5Y [1]; 32.9% in the data set on SH-SY5Y [4]; 44.3% with SH-SY5Y [6]; “Non-Toxic” in the data set on HepG2; 50.3% in the data set on SH-SY5Y [8]; 20.7% in the data set with SH-SY5Y [9]. In the data set on SH-SY5Y [10], the Activity result was “Dose-dependent effect”. Besides, the Ki on Acetylcholinesterase was 5.2 µM. In addition, the inhibition entry in data set [5] and in data set [7] was “Active” each time. For the same molecule, the inhibition result in [2] is “inactive”.
Regarding `COc1ccc(C(=O)NCCCCC/C=[N+](\[O-])C(C)(C)C)cc1`, the Activity result in the data set with SH-SY5Y [1] and in the data set on HepG2 was “Non-Toxic” throughout. Moreover, the inhibition entry in data set [2] is “inactive”.
`COc1cccc(C(=O)NCCCCC/C=[N+](\[O-])Cc2ccccc2)c1`: the Activity entry with SH-SY5Y [1] and in the data set with HepG2 was “Non-Toxic” throughout. In addition, the inhibition entry in [2] and in [3] was “inactive” each time.
Turning to `COc1ccc(C(=O)NCCCCC/C=[N+](\[O-])Cc2ccccc2)cc1OC`, the Activity result in the data set with SH-SY5Y [1] and in the data set on HepG2 was “Non-Toxic” in each case. The inhibition result in data set [2] and in data set [3] was “inactive” in each case.
`COc1cc(C(=O)NCCCCCCC/C=[N+](\[O-])C(C)(C)C)cc(OC)c1OC`: the Activity result with SH-SY5Y [1] and in the data set on HepG2 was “Non-Toxic” in each case. For the same molecule, the inhibition entry in data set [2] is “inactive”.
For `COc1ccc(C(=O)NCCCCC/C=[N+](\[O-])C2CCCCC2)cc1`, the Activity entry in the data set with SH-SY5Y [1] and in the data set with HepG2 was “Non-Toxic” throughout. Further, the inhibition entry in data set [2] and in data set [3] was “inactive” each time.
As for `COc1cc(C(=O)NCCCCC/C=[N+](\[O-])Cc2ccccc2)cc(OC)c1OC`, the Activity result in the data set on SH-SY5Y [1] and with HepG2 was “Non-Toxic” each time. Further, the inhibition result in data set [2] and in data set [3] was “inactive” throughout.
For `COc1cc(C(=O)NCCCCC/C=[N+](\[O-])C2CCCCC2)cc(OC)c1OC`, the Activity entry with SH-SY5Y [1] and with HepG2 was “Non-Toxic” in each case. Further, the inhibition entry in data set [2] and in data set [3] was “inactive” throughout.
Turning to `COc1ccc(C(=O)NCCCCC/C=[N+](\[O-])C2CCCCC2)cc1OC`, the Activity result in the data set on SH-SY5Y [1] and in the data set with HepG2 was “Non-Toxic” throughout. The inhibition result in data set [2] and in data set [3] was “inactive” throughout.
As to `COc1cc(C(=O)NCCCCC/C=[N+](\[O-])C(C)(C)C)cc(OC)c1OC`, the results for the Activity with SH-SY5Y [1] and in the data set on HepG2 were 107 to 122% and “Non-Toxic”, respectively. The result in the data set on SH-SY5Y [4], in the data set with SH-SY5Y [6], in the data set on SH-SY5Y [8] and with SH-SY5Y [9] was inactive. Further, in data set [2], the inhibition result is “inactive”. Also, the inhibition result in [11] and in data set [12] was “Active” in each case.
As to `COc1cccc(C(=O)NCCCCC/C=[N+](\[O-])C2CCCCC2)c1`, the Activity entry in the data set with SH-SY5Y [1] and in the data set with HepG2 was “Non-Toxic” each time. Moreover, the inhibition result in data set [2] and in data set [3] was “inactive” in each case.
On to `COc1ccc(C(=O)NCCCCCCCCC/C=[N+](\[O-])C(C)(C)C)cc1OC`, for which the Activity result with SH-SY5Y [1] and in the data set on HepG2 was “Non-Toxic” throughout. The inhibition result in [2] was “inactive”.
With `COc1ccc(C(=O)NCCCCC/C=[N+](\[O-])Cc2ccccc2)cc1`, the Activity entry in the data set with SH-SY5Y [1] and in the data set on HepG2 was “Non-Toxic” each time. Further, the inhibition entry in data set [2] and in [3] was “inactive” each time.
